# DENV2 CPE: inhibitors of DENV2 cytopathic effect, primary screen, cell-based, plate reader, single concentration. DENV2-infected cells, cytopathic effect rescue. CPE inhibition, % at 9.99 µM. 350,000 compounds, 1.7% hits; in the data active means CPE inhibition above about 20%, passing the limit was not always enough; inconclusive means no clear call, values can overlap the other calls; tested in BHK-21 cells
# ERAP1 inh: human ERAP1 aminopeptidase inhibitors, primary screen, biochemical, single point, plate reader; AID 652197, 2013; Endoplasmic reticulum aminopeptidase 1 (Homo sapiens), Q9NZ08; recombinant ERAP1, Leu-AMC fluorescence, 60 min; 340,000 compounds, 0.15% hits; inhibition, % at 10.7 µM;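 active means mean replicate inhibition of at least 30%, or all replicates individually reaching that 30% level; inactive means mean below 30% and not every replicate reaching it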
# Target sequence (Q9NZ08 whole entry, looked up): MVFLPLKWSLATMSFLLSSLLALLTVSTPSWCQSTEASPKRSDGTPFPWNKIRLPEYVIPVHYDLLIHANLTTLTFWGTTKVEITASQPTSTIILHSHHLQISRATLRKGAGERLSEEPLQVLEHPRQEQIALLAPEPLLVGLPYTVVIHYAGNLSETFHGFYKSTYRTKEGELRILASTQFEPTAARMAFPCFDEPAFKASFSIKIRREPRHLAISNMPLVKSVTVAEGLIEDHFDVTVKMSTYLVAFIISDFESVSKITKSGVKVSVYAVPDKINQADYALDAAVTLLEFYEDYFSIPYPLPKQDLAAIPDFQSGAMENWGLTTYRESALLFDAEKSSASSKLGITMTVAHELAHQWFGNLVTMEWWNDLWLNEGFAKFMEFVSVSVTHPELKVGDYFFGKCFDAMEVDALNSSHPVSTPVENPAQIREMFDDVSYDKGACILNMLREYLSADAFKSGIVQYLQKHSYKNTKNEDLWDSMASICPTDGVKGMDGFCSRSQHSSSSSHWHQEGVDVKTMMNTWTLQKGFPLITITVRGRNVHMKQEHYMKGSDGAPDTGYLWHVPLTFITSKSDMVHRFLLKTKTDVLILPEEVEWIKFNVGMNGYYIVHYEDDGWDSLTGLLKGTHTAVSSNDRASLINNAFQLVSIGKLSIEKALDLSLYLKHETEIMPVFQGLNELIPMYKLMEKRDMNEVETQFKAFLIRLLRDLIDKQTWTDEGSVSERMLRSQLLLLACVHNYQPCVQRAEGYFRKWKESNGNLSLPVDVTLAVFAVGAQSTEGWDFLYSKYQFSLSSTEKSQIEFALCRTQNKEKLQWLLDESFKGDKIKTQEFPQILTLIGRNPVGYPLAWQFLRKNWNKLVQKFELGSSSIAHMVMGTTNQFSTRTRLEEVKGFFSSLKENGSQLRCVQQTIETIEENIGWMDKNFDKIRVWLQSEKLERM
# F508del corr: F508del CFTR correction, initial screen, CFBE line, single point | CFBE cells, YFP halide quenching; stimulated with forskolin plus potentiator P3; % fluorescence drop versus neutral controls | activity (quench increase), % at 7.58 µM | 350,000 compounds, 0.36% hits | AID 720511, 2013;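 active means mean added fluorescence quench of at least 8% versus neutral control, with both replicates also reaching 8%; inconclusive means only one of the mean or replicate conditions met; inactive means mean below 8% and not both replicates reaching 8%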;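 further: cells transiently co-express mutant CFTR-F508del with the halide-sensitive YFP; corrector assay measuring rescue of mutant channel to the surface after 24 h compound exposure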
# GSIS activator: GLuc luminescence reporter in INS-1E cells, primary screen for activators of glucose-dependent secretion of insulin; activation, % at 16.6 µM; AID 743287, 2014; 370,000 compounds, 0.61% hits; INS-1E GLuc reporter insulin secretion, 2-3 h;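 active means lowest replicate activation of at least 40%, so every replicate reaches that level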
# E-selectin induc: E-selectin induction in HUVECs, primary screen, imaging, HUVEC, immunofluorescence imaging, single point. normalized: neutral wells 0, TNF-alpha wells 100. activation, % at 7.58 µM. 260,000 compounds, 0.37% hits. AID 686992, 2013;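 active means mean E-selectin-positive cell signal at least 10% of the positive control, reached in at least 60% of replicates, without over 20% cell loss; inconclusive means no rule given, readout overlaps actives, possibly toxicity-flagged; inactive means the rest, including those meeting only one limit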
#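 Assay system: HUVEC, human umbilical vein endothelial cells / Amount: 3,000 HUVEC/well / Controls: TNF-alpha positive control, DMSO neutral control / Compound dosing: single concentration / Medium: EGM-2 over gelatin coat / Evaluation: percent E-selectin-positive cells / Signal: immunofluorescence imaging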
# miR-122 sensor: miR-122 Renilla sensor signal increase in Huh7, primary screen, miR-122 inhibitor project, cell-based, single point, plate reader. Huh7 miR-122 Renilla luciferase sensor, 48 h; neutral wells = 0, positive control = 100. AID 602342, 2012. activation (reporter increase), % at 12.5 µM. 340,000 compounds, 0.3% hits;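 active means mean replicate activation score at least 90 and every replicate individually at or above 90; inconclusive means only one of the two criteria met; inactive means neither criterion met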;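 further: higher luciferase means less miR-122 activity so hits act as miR-122 inhibitors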
# Hits are given with their value; i = inactive; ? = inconclusive; nt = not tested or not shown; [ ] = remark or other dose. Most compounds without a hit are left out; they make up all but 2.6% or so of the library.
SMILES,DENV2 CPE,ERAP1 inh,F508del corr,GSIS activator,E-selectin induc,miR-122 sensor
C[C@@H]1CN([C@@H](C)CO)C(=O)c2cc(C3=CCCCC3)cnc2O[C@@H]1CN(C)C(=O)c1ccccn1,i,i,i,i,i,i
CN(C)C(=O)[C@@H]1[C@@H](CO)[C@@H]2Cn3c(ccc(C4=CCCC4)c3=O)[C@H]1N2CC1CCOCC1,i,i,nt,i,i,nt
CC1(C)CC[C@]2(C(=O)O)CC[C@]3(C)C(=CC[C@@H]4[C@@]5(C)CC[C@H](O[C@@H]6O[C@H](C(=O)O)[C@@H](O)[C@H](O[C@@H]7OC[C@H](O)[C@H](O)[C@H]7O)[C@H]6O)C(C)(C)[C@@H]5CC[C@]43C)[C@@H]2C1,i,nt,i,200.1,i,i
Cc1nn(C)cc1NC(=O)C[C@@H]1CC[C@@H]2[C@@H](COc3ccc(NC(=O)C(C)C)cc3C(=O)N2C)O1,i,nt,i,i,i,i
Cc1ccc(-n2nnnc2-c2ccccc2Br)cc1,i,i,i,i,nt,i
O=C(CC1CC1)N1CC2(C1)[C@H](c1ccccc1)[C@H](CO)N2Cc1ccccn1,23,nt,i,i,i,nt
C[C@H]1CN([C@@H](C)CO)C(=O)Cc2cc(NC(=O)Cc3cn(C)c4ccccc34)ccc2O[C@@H]1CN(C)C(=O)Nc1ccc(C(F)(F)F)cc1,?,i,i,i,50.1,i
COc1ccc2c3c([nH]c2c1)[C@H](CO)N(C(=O)Nc1cccc(F)c1)CC31CN(S(=O)(=O)c2ccccc2)C1,79,nt,i,i,i,nt
O=C(OCc1ccccc1Cl)c1ccccc1C(=O)c1ccccc1,nt,nt,nt,nt,nt,137
C[C@@H]1CN([C@@H](C)CO)C(=O)c2cc(NS(=O)(=O)c3cccs3)ccc2O[C@@H](C)CCCCO[C@@H]1CN(C)C,20.4,i,i,i,i,i
O=C(Nc1ccc(F)cc1)N1CC(=O)N2[C@H](C1)[C@H](c1ccc(Br)cc1)[C@@H]2CO,i,i,i,i,i,nt
CC[N+]1(C)CCC(O)(c2ccc(OC)cc2)C(C(=O)c2ccc(OC)cc2)C1 (stereo not drawn),i,i,i,214,i,nt
CN(C)CC(=O)N1[C@H](CO)[C@@H](c2ccccc2)C12CN(C(=O)c1ccccc1)C2,81,i,i,i,i,nt
CCCNC(=O)Nc1ccc2c(c1)C(=O)N(C)[C@@H]1CC[C@@H](CC(=O)NCc3ccccc3)O[C@@H]1CO2,56.0,i,i,i,i,i
C[C@@H]1CN([C@@H](C)CO)C(=O)c2cccc(NC(=O)CCCCCC(=O)Nc3ccccc3N)c2O[C@@H]1CN(C)Cc1ccccc1,i,i,i,i,i,nt
COc1ccc(NC(=O)N2C[C@@H](O)COC[C@@H]3O[C@H](CC(=O)NC4Cc5ccccc5C4)CC[C@H]32)cc1,100,i,i,i,i,i
C[C@@H]1CN([C@H](C)CO)C(=O)c2c(c3ccccc3n2C)-c2ccccc2CO[C@H]1CN(C)Cc1cccnc1,nt,nt,nt,i,nt,nt
Cc1cc(N(C)C(=O)c2ccc3c(c2)S(=O)(=O)c2cc(Cl)ccc2C3=O)c(C(F)(F)F)o1,49,nt,i,i,i,i
CN1C(=O)c2cc(NC(=O)NCc3ccccc3)ccc2OC[C@@H]2O[C@H](CC(=O)NCC3CCCCC3)CC[C@@H]21,nt,nt,i,i,i,173.3[16.7 µM]
C[C@H](CO)N1C[C@H](C)[C@H](CN(C)C(=O)Nc2ccc(F)cc2)Oc2cc(/C=C/c3ccccc3)ccc2S1(=O)=O,i,i,i,nt,nt,i
CC(=O)Nc1ccc2c(c1)C(=O)N(C)[C@H]1CC[C@H](CC(=O)Nc3cccc(C(C)C)c3)O[C@@H]1CO2,107.9,i,i,i,i,i
O=C(c1ccccn1)N1CC2(C1)[C@@H](c1ccccc1)[C@@H](CO)N2C(=O)CC1CC1,35,i,i,i,i,nt
[N-]=[N+]=NCCNC(=O)Nc1ccccc1,i,i,i,nt,nt,nt
C[C@@H]1CN([C@H](C)CO)C(=O)c2cc(NC(=O)C3CCCCC3)ccc2O[C@@H](C)CCCCO[C@H]1CN(C)C(=O)Nc1ccc(F)cc1,i,i,i,i,i,i
CCOC1=C2CN(S(=O)(=O)c3ccc(C)cc3)[C@@H](c3ccc(CC)cc3)C[C@H]2[C@H]2C(=O)N(c3ccccc3)C(=O)[C@H]2C1,i,nt,i,i,nt,i
SMILES,DENV2 CPE,ERAP1 inh,F508del corr,GSIS activator,E-selectin induc,miR-122 sensor
CCC(=O)N1CC2(C1)[C@H](c1ccccc1)[C@H](CO)N2Cc1cc(F)ccc1F,i,i,i,i,i,nt
COc1ccc(NC(=O)Nc2ccc3c(c2)CC(=O)N([C@@H](C)CO)C[C@@H](C)[C@H](CN(C)C(=O)NC(C)C)O3)cc1,i,i,i,i,i,101[16.7 µM]
Cc1cc(=O)n2ccsc2n1,i,i,i,47,i,i
Cc1ccc(S(=O)(=O)Nc2ccc3c(c2)CC(=O)N([C@@H](C)CO)C[C@@H](C)[C@@H](CN(C)S(=O)(=O)c2ccc(Cl)cc2)O3)cc1,i,nt,i,i,i,i
C[C@@H]1CN([C@@H](C)CO)C(=O)Cc2cc(NC(=O)Nc3ccc(F)cc3)ccc2O[C@H]1CN(C)S(=O)(=O)c1ccc(Cl)cc1,i,i,i,i,i,i
CCC(=O)Nc1ccc2c(c1)OC[C@@H](C)N(C(=O)COC)C[C@H](C)[C@@H](OC)CN(C)C2=O,nt,nt,i,i,i,nt
CN(C)C(=O)C[C@@H]1CC[C@@H]2[C@H](COC[C@H](O)CN2C(=O)C2CCCC2)O1,i,nt,i,i,i,i
O=C(C[C@H]1CC[C@H]2[C@@H](COC[C@H](O)CN2C(=O)Nc2ccccc2)O1)NCCc1ccncc1,53,i,i,i,i,i
COc1cc2[nH]c(-c3ccc(C)cc3)cc(=O)c2cc1OC,i,i,i,57,i,i
O=C(COC(=O)CN1C(=O)C2CCCCC2C1=O)Nc1ccc(S(=O)(=O)N2CCOCC2)cc1 (stereo not drawn),i,i,nt,i,i,i
O=C(N[C@@H]1CC[C@H](CCn2cc(C3CCCC3)nn2)O[C@H]1CO)c1cccnc1,i,i,i,i,i,nt
CCNc1nc(NC(C)C)nc(NC(C)(C)C)n1,i,i,i,i,nt,nt
CCC(C(=O)Nc1c(C)cccc1C)n1c(-c2ccc(=O)[nH]c2)nc2ccccc21 (stereo not drawn),33,i,i,i,i,nt
COc1ccc2c3c(n(C)c2c1)[C@@H](CO)N(S(C)(=O)=O)CC31CN(C(=O)c2ccccn2)C1,34.1,i,i,i,i,nt
CC(C)NC(=O)N(C)C[C@H]1Oc2ccc(NS(=O)(=O)c3cccs3)cc2CC(=O)N([C@@H](C)CO)C[C@@H]1C,i,i,i,i,i,i
CC(C)NC(=O)N1C[C@H]2[C@@H](c3ccccc31)[C@@H](CO)N2C(=O)c1ccccn1,114.8,i,i,i,i,i
CCCNC(=O)N1CC2(C1)CN(C(=O)Nc1ccc(F)cc1)[C@@H](CO)c1[nH]c3cc(OC)ccc3c12,i,i,i,i,i,nt
C[C@@H]1CN([C@@H](C)CO)S(=O)(=O)c2ccc(-c3ccc(F)cc3)cc2O[C@H]1CN(C)S(C)(=O)=O,i,i,i,i,i,i
C=CCc1ccc(OCCOc2ccc(/C=N/n3cnnc3)cc2OCC)c(OC)c1,nt,nt,nt,61,nt,i
COc1cccc(S(=O)(=O)N[C@H]2C=C[C@H](CC(=O)NCc3ccc(F)cc3)O[C@@H]2CO)c1,i,i,i,i,i,nt
C[C@@H]1CN([C@H](C)CO)C(=O)c2cccc(NS(C)(=O)=O)c2O[C@@H]1CN(C)C(=O)Nc1ccc(F)cc1,i,i,i,i,i,i
C[C@@H]1CN([C@@H](C)CO)C(=O)c2cccc(NS(C)(=O)=O)c2O[C@@H]1CN(C)S(=O)(=O)c1ccccc1,i,i,i,i,i,i
CNC[C@@H]1OCCCC[C@H](C)Oc2ccc(NC(=O)Cc3ccccc3)cc2C(=O)N([C@@H](C)CO)C[C@H]1C,44,i,i,i,i,i
CC(C)CN1CCCC(N2CCN(c3cccc(Cl)c3)CC2)C1 (stereo not drawn),27,i,i,i,nt,i
